ChEMBL document CHEMBL4145460, “Discovery of novel high potent and cellular active ADC type PTP1B inhibitors with selectivity over TC-PTP via modification interacting with C site” (Eur J Med Chem, 2018)

Assays:
[1] = biological target: T1, Receptor-type tyrosine-protein phosphatase F (Homo sapiens, UniProt P10586); experiment: Inhibition of human GST-tagged LAR D1 (1275 to 1613 residues) expressed in Escherichia coli BL21-CondenPlus (DE3) using pNNP as substrate
[2] = biological target: T2, Tyrosine-protein phosphatase non-receptor type 2 (Homo sapiens, UniProt P17706); experiment: Inhibition of human TCPTP using pNNP as substrate after 30 mins
T2 sequence (P17706 whole entry): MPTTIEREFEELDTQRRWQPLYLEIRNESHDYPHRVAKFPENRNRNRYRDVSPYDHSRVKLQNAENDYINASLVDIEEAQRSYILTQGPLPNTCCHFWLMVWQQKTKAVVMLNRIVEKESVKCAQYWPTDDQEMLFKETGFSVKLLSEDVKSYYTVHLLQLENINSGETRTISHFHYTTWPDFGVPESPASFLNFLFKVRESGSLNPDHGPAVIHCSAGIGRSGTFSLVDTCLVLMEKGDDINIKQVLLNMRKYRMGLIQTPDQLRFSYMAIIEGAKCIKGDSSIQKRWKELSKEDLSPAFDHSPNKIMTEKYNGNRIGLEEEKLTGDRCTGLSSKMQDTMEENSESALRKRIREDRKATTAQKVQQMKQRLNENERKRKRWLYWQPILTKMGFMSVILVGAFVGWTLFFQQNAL

Homo sapiens = organism: Homo sapiens; experiment: Selective ratio of IC50 for human TCPTP to IC50 for recombinant human PTP1B
In short: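 Ratio of TCPTP IC50 to PTP1B IC50. Both measured with the same pNPP assay: 2 mM pNPP, pH 6.5 with DTT and EDTA, 30 min at 37 °C, NaOH stop, A405, logit-derived IC50.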

[3] = biological target: T3, Tyrosine-protein phosphatase non-receptor type 6 (Homo sapiens, UniProt P29350); experiment: Inhibition of human GST-tagged SHP1 (244 to 570 residues) expressed in Escherichia coli BL21-CondenPlus (DE3) using pNNP as substrate
L6 [4] = experiment: Antidiabetic activity in rat L6 cells assessed as increase in insulin-stimulated 2-NBDG uptake at 2.5 uM after 30 mins by fluorescent assay relative to control; format: functional
In short: (§1)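 Differentiated L6 myotubes rinsed with warm PBS, serum-starved (serum-free DMEM 3 h, 37 °C; figure legend says 2 h), then exposed to compound at […] for 4 h. Insulin 10 nM for 10 min at 37 °C in Krebs-Ringer phosphate buffer pH 7.4, then 2-NBDG added. Uptake read after 30 min by fluorescence at ex 485/em 535 nm. Background from cells with drug but no 2-NBDG. n = 3, mean ± SEM.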

L6 [5] = experiment: Antidiabetic activity in rat L6 cells assessed as increase in insulin-stimulated 2-NBDG uptake at 10 uM after 30 mins by fluorescent assay relative to control; format: functional; in short: as §1
[6] = biological target: T4, Tyrosine-protein phosphatase non-receptor type 11 (Homo sapiens, UniProt Q06124); experiment: Inhibition of human GST-tagged SHP2 ([…] residues) expressed in Escherichia coli BL21-CondenPlus (DE3) using pNNP as substrate
T4 sequence (Q06124 whole entry): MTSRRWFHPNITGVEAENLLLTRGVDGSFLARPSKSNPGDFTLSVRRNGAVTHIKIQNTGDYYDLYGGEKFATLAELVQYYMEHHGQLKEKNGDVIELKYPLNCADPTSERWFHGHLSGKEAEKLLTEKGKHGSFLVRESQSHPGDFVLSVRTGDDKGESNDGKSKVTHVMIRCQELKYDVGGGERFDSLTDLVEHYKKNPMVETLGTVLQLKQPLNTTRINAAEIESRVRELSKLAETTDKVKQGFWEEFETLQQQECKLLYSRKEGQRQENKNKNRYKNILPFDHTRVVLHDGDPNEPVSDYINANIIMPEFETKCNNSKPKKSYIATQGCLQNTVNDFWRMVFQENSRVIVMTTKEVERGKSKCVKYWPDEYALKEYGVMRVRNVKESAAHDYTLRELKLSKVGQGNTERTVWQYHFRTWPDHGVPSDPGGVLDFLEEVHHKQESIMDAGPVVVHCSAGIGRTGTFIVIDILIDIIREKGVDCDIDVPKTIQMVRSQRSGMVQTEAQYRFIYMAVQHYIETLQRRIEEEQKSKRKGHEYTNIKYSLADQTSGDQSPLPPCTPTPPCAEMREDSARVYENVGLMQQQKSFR

[7] = biological target: T5, Tyrosine-protein phosphatase non-receptor type 1 (Homo sapiens, UniProt P18031); experiment: Inhibition of recombinant human PTP1B using pNNP as substrate after 30 mins
T5 sequence (P18031 whole entry): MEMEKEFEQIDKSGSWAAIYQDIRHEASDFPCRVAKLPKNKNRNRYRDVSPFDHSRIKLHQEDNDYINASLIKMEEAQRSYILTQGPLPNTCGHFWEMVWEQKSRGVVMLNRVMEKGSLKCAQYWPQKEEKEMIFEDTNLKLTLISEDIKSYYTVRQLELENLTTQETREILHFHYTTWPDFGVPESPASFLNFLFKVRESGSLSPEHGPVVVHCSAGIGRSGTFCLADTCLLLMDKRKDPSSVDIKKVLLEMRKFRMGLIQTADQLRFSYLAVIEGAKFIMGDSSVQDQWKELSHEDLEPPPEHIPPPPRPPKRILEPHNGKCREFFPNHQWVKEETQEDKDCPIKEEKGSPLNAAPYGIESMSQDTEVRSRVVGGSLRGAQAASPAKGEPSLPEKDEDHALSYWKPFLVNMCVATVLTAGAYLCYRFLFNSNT

L6 [8] = experiment: Antidiabetic activity in rat L6 cells assessed as increase in insulin-stimulated 2-NBDG uptake at 0.5 uM after 30 mins by fluorescent assay relative to control; format: functional; in short: as §1
[9] = biological target: T1, Receptor-type tyrosine-protein phosphatase F; experiment: Inhibition of human GST-tagged LAR D1 (1275 to 1613 residues) expressed in Escherichia coli BL21-CondenPlus (DE3) at 25 uM using pNNP as substrate relative to control
[10] = biological target: T6, Tyrosine-protein phosphatase non-receptor type 11 (Homo sapiens) (UniProt Q06124); experiment: Inhibition of human GST-tagged SHP2 ([…] residues) expressed in Escherichia coli BL21-CondenPlus (DE3) at 25 uM using pNNP as substrate relative to control
T6 sequence (whole entry): T4 sequence (Q06124 whole entry)

[11] = biological target: T3, Tyrosine-protein phosphatase non-receptor type 6; experiment: Inhibition of human GST-tagged SHP1 (244 to 570 residues) expressed in Escherichia coli BL21-CondenPlus (DE3) at 25 uM using pNNP as substrate relative to control
[12] = biological target: T7, Tyrosine-protein phosphatase non-receptor type 1 (Homo sapiens) (UniProt P18031); experiment: Inhibition of recombinant human PTP1B at 25 uM using pNNP as substrate after 30 mins relative to control
T7 sequence (whole entry): T5 sequence (P18031 whole entry)
In short: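 Recombinant PTP1B, 30 nM, with 2 mM pNPP, 1 mM dithiothreitol and 1 mM EDTA at pH 6.5. Compounds delivered from DMSO. Incubated 30 min at 37 °C, stopped with 2.5 M NaOH, pNP read at 405 nm.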

T1 sequence (P10586 whole entry, the tested form may be a part): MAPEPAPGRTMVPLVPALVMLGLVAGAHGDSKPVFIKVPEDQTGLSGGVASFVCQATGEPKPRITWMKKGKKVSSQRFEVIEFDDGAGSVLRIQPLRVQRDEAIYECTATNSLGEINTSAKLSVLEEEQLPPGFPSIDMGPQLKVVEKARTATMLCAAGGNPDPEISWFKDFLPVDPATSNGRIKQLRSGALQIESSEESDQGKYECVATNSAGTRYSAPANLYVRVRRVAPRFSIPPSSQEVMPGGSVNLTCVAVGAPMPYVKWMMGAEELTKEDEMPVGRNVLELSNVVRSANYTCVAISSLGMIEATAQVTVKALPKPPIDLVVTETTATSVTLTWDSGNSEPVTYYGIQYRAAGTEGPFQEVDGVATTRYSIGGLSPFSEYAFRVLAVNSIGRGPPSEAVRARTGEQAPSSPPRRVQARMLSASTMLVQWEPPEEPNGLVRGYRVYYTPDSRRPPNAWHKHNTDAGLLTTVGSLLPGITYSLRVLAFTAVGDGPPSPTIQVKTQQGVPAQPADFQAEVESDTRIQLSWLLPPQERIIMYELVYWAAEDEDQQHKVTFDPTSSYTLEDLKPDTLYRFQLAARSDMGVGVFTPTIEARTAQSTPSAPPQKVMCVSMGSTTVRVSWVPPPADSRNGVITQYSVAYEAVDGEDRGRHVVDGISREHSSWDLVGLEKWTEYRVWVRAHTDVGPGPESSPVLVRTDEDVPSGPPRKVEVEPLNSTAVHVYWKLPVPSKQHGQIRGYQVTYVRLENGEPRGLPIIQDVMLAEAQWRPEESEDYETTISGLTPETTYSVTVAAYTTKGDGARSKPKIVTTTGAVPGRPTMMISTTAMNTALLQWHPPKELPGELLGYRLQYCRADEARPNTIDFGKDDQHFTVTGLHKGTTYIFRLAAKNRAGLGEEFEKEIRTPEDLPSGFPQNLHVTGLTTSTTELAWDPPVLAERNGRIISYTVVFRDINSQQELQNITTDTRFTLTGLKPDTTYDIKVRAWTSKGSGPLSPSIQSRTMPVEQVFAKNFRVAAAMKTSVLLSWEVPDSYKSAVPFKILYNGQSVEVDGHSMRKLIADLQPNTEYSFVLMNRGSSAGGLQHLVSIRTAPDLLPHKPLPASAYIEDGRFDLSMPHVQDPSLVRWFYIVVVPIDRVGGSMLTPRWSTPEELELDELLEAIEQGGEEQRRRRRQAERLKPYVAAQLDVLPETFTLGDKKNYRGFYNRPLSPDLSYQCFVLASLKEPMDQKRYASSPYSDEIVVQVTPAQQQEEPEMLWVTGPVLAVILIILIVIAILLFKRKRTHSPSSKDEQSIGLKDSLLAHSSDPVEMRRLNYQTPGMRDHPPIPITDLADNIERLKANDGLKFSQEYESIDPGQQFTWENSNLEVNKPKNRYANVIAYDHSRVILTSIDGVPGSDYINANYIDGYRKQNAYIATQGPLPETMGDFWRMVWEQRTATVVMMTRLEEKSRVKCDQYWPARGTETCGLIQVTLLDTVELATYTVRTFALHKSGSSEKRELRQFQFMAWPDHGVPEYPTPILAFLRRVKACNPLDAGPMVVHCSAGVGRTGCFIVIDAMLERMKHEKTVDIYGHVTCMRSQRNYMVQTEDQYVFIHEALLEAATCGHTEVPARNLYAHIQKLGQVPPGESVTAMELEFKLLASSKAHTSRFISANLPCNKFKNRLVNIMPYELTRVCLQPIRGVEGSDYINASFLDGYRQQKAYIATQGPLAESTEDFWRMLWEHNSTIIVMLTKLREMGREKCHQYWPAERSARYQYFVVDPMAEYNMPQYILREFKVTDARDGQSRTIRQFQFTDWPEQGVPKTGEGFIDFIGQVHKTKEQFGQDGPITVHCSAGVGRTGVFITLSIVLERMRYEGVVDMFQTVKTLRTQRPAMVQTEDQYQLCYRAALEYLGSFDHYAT
T3 sequence (P29350 whole entry, the tested form may be a part): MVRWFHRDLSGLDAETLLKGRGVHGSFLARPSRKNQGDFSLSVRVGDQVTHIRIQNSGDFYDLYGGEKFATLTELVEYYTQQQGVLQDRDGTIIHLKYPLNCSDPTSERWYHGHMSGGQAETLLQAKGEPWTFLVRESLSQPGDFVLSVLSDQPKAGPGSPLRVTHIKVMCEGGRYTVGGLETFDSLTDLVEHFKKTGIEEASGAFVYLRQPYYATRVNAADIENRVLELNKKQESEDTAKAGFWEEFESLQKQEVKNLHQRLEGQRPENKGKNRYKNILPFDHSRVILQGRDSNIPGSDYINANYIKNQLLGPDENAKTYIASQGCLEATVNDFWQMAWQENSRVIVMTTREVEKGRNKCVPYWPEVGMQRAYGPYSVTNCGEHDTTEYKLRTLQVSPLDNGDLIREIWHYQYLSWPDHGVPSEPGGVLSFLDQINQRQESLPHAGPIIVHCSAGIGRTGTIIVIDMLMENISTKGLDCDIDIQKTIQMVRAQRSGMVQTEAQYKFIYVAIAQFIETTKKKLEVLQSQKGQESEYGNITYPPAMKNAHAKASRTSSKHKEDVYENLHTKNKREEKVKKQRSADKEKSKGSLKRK

Row | Compound | IC50 [2] | Ratio IC50 (Homo sapiens) | IC50 [3] | IC50 [7] | also measured
1 | CCOc1cc(NS(C)(=O)=O)c(OCC)cc1CNC(=O)Nc1ccc(OCC)c(C(=O)Nc2ccc(OC)c(OC)c2)c1 | 390 nM | 5.9 | 850 nM | 66.2 nM | IC50 [1]: 7340 nM; Activity (L6 [4]): 18.7%; Activity (L6 [5]): 25.8%; IC50 [6]: 1590 nM; Activity (L6 [8]): 6.6%
2 | CCCNC(=O)c1cc(NC(=O)NCc2cc(OCC)c(NS(C)(=O)=O)cc2OCC)ccc1OCC | 2020 nM | 10.9 | 8630 nM | 184 nM | inhibition [9]: < 50%; inhibition [10]: < 50%
3 | CCOc1cc(NS(C)(=O)=O)c(OCC)cc1CNC(=O)Nc1ccc(OCC)c(C(=O)NC)c1 | 7620 nM | 45.9 | – | 166 nM | inhibition [11]: < 50%; inhibition [9]: < 50%; inhibition [10]: < 50%
4 | CCOc1cc(NS(C)(=O)=O)c(OCC)cc1CNC(=O)Nc1ccc(OCC)c(C(=O)Nc2ccc(OC)cc2)c1 | – | – | – | – | inhibition [12]: < 50%
5 | CCOc1cc(NS(C)(=O)=O)c(OCC)cc1CNC(=O)Nc1ccc(OCC)c(C(=O)Nc2cccc(OC)c2)c1 | – | – | – | 981 nM | –
6 | CCCOc1ccc(NC(=O)NCc2cc(OCC)c(NS(C)(=O)=O)cc2OCC)cc1C(=O)OC | 1180 nM | 17.3 | 3450 nM | 68.2 nM | inhibition [9]: < 50%; IC50 [6]: 7760 nM
7 | CCNC(=O)c1cc(NC(=O)NCc2cc(OCC)c(NS(C)(=O)=O)cc2OCC)ccc1OCC | – | – | – | 169 nM | –
8 | CCOc1cc(NS(C)(=O)=O)c(OCC)cc1CNC(=O)Nc1ccc(OCC)c(C(=O)OC)c1 | 670 nM | 36 | 1090 nM | 18.6 nM | IC50 [1]: 5360 nM; Activity (L6 [4]): 22.4%; Activity (L6 [5]): 22.9%; IC50 [6]: 910 nM; Activity (L6 [8]): 16.2%
9 | CCCCOc1ccc(NC(=O)NCc2cc(OCC)c(NS(C)(=O)=O)cc2OCC)cc1C(=O)OC | – | – | – | 711 nM | –
10 | CCOc1cc(NS(C)(=O)=O)c(OCC)cc1CNC(=O)Nc1ccc(OCC)c(C(=O)Nc2ccc(C)cc2)c1 | 870 nM | 4.1 | 2940 nM | 209 nM | IC50 [1]: 6950 nM; inhibition [10]: < 50%
11 | CCOc1cc(NS(C)(=O)=O)c(OCC)cc1CNC(=O)Nc1ccc(OCC)c(C(=O)Nc2ccccc2)c1 | – | – | – | – | inhibition [12]: < 50%
